Where “and” joins values, the source holds several entries; their conditions need not be identical. Equal values may be shown once.
Assays:
human factor XIa = human factor XIa (Homo sapiens, UniProt P03951); experiment: Direct inhibition of FXIa, chromogenic substrate; format: biochemical
factor XIIa = biological target: T1, factor XIIa (Homo sapiens, UniProt P00748); experiment: Chromogenic substrate hydrolysis assay, factor XIIa; format: biochemical
T1 sequence (P00748 373-615 limits assumed): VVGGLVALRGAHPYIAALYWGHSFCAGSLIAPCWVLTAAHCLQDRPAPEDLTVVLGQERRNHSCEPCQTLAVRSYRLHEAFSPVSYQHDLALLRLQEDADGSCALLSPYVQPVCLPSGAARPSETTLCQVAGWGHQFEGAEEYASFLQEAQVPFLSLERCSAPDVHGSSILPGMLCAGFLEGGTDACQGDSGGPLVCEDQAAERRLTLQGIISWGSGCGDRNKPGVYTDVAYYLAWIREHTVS
T1 sequence (P00748 20-372 partner limits assumed): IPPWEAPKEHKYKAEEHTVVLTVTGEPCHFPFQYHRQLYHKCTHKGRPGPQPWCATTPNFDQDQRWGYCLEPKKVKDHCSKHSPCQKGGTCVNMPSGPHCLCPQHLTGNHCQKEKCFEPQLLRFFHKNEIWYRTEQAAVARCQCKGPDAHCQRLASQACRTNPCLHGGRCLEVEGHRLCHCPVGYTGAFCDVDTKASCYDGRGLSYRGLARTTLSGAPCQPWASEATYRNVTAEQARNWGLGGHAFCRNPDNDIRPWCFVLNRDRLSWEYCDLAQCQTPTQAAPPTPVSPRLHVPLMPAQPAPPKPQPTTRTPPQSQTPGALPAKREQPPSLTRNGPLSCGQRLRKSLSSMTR
Method in brief: (§1)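 Chromogenic substrate hydrolysis with human plasma enzymes, substrate level set from its KM. Enzyme and substrate in well: thrombin 6 nM with Spectrozyme TH 50 µM; factor Xa 1.09 nM with Spectrozyme FXa 125 µM; factor XIIa 5 nM with Spectrozyme FXIIa 125 µM; factor IXa 89 nM with Spectrozyme FIXa 850 µM. Residual activity read spectrophotometrically at six or more serial test compound dilutions, then dose–response fitted.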

human plasma [1] = experiment: Prothrombin time; details: citrated human plasma
Method in brief: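 One-stage recalcification PT on a fibrometer. Test compound was made up in citrated pooled normal human plasma and held 30 s at 37 °C. Clotting was then started with prewarmed reconstituted thromboplastin-D. Clotting time was plotted against concentration and fitted to a quadratic trend line, from which the concentration doubling clotting time was taken.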

human FXIa [2] = biological target: T2, human FXIa (Homo sapiens, UniProt P03951); experiment: Inhibition of FXIa activation of FIX; format: biochemical; details: 6 at 3 µM, FIX 0.5 µM, after 120 min of incubation
T2 sequence (P03951 19-387 limits assumed): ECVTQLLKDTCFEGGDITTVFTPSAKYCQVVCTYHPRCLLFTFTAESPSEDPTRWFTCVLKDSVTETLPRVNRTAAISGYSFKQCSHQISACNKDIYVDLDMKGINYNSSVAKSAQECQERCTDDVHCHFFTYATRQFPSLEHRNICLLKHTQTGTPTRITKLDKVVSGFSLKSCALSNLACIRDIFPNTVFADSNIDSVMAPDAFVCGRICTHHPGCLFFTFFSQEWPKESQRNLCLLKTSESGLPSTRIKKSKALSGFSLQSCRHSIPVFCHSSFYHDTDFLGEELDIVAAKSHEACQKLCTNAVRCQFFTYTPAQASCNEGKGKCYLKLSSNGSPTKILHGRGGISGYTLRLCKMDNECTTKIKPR
T2 sequence (P03951 388-625 limits assumed): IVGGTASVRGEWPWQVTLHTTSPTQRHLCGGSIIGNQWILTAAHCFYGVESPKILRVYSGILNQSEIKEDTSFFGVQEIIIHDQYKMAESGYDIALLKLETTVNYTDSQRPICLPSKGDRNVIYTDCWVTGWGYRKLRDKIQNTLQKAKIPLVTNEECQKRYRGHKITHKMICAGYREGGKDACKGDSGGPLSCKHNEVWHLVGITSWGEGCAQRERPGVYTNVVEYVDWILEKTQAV

bovine trypsin = biological target: T3, bovine trypsin (Bos taurus, UniProt P00760); experiment: Chromogenic substrate hydrolysis assay, trypsin; format: biochemical; details: NI = no inhibition observed up to 1.8 mg/mL
T3 sequence (P00760 24-246): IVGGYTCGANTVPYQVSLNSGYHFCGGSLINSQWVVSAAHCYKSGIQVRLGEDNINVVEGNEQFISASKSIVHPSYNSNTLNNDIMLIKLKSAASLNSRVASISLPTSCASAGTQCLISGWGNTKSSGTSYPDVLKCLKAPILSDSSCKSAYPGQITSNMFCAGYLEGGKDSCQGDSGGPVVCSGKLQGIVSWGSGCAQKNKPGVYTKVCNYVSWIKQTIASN
Method in brief: (§2)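 Digestive protease counter-screen: bovine trypsin 72.5 ng/mL with S-2222 80 µM, or bovine α-chymotrypsin 500 ng/mL with Spectrozyme CTY 240 µM (in-well levels; substrate chosen from KM). Fractional residual activity was measured spectrophotometrically at six or more serially diluted test compound concentrations, profiled for IC50.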

[3] = system: FXIa Catalytic Domain (FXIa-CD); experiment: Michaelis-Menten kinetics of S-2366 hydrolysis by FXIa catalytic domain; format: biochemical, human
factor IXa = factor IXa (Homo sapiens, UniProt P00740); experiment: Chromogenic substrate hydrolysis assay, factor IXa; format: biochemical
Sequence of factor IXa (P00740 227-461 limits assumed): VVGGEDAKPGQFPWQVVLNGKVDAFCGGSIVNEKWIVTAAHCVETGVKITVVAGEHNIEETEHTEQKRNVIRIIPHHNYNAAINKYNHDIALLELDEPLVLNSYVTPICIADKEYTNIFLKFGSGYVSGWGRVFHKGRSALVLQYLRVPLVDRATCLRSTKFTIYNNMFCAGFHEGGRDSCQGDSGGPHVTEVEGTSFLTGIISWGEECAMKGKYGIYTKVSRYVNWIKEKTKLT
Sequence of factor IXa (P00740 47-191 limits assumed): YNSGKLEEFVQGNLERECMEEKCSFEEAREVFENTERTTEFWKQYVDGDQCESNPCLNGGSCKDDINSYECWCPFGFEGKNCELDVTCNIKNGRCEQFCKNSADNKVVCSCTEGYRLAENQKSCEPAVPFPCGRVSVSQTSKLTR
Method in brief: as §1

FXIa Wild Type = FXIa Wild Type (Homo sapiens, UniProt P03951); experiment: Michaelis-Menten kinetics of S-2366 hydrolysis by wild-type FXIa; format: biochemical
Sequence of FXIa Wild Type (P03951 19-387 limits assumed): as the sequence (P03951 19-387 limits assumed) above
Sequence of FXIa Wild Type (P03951 388-625 limits assumed): as the sequence (P03951 388-625 limits assumed) above

human FXIa [4] = biological target: T2, human FXIa; experiment: Competitive inhibition of FXIa by 6 in the presence of UFH; format: biochemical
bovine chymotrypsin = bovine chymotrypsin (Bos taurus, UniProt P00766); experiment: Chromogenic substrate hydrolysis assay, chymotrypsin; format: biochemical; details: NI = no inhibition observed up to 1.8 mg/mL
Method in brief: as §2

human plasma [5] = experiment: Activated partial thromboplastin time; details: for concentration required for a 2-fold increase in APTT: citrated human plasma
human whole blood = experiment: Thromboelastography
Method in brief: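 Thromboelastography at 37 °C: 200 mM CaCl2 stock placed in cup, then sodium-citrated human whole blood containing test compound or water added to recalcify. The cup oscillated through 4°45′ at 0.1 Hz. R, α, maximum amplitude (MA) and shear elastic modulus G were recorded automatically, with G = 5000 × MA/(100 − MA).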

factor VIIa = factor VIIa (Homo sapiens, UniProt P08709); experiment: Chromogenic substrate hydrolysis assay, factor VIIa; format: biochemical; details: NI = no inhibition observed up to 3.7 mg/mL
Sequence of factor VIIa (P08709 213-466 limits assumed): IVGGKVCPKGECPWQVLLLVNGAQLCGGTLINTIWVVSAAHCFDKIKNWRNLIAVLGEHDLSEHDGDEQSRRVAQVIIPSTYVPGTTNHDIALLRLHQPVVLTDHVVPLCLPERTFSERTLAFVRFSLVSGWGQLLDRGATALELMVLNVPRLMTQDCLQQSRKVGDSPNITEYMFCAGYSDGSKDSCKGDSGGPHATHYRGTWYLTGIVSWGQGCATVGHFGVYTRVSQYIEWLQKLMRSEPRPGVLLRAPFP
Sequence of factor VIIa (P08709 61-212 limits assumed): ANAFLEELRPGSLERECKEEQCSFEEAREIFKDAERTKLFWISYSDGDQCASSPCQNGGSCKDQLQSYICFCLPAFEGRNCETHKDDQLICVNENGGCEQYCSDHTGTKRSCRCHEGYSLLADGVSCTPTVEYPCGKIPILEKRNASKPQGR
Sequence of factor VIIa (P13726 33-295 partner): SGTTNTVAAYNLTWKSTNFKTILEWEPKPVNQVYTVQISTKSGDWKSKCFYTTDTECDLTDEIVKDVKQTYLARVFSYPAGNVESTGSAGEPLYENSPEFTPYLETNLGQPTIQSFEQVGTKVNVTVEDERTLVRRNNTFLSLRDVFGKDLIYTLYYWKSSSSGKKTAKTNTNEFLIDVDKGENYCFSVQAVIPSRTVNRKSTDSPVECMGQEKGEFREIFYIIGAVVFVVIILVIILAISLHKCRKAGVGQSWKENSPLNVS
Method in brief: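 Plasma-derived human factor VIIa (8 nM) with 40 nM recombinant tissue factor and Spectrozyme factor VIIa substrate (1000 µM, in well; level chosen from KM). Residual activity was read spectrophotometrically across six or more serially diluted test compound concentrations to build an inhibition profile for IC50.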

thrombin = thrombin (Homo sapiens, UniProt P00734); experiment: Chromogenic substrate hydrolysis assay, thrombin; format: biochemical
Method in brief: as §1

[6] = 6 over the concentration range of 0–280 µg/mL

Sequence of human factor XIa (P03951 19-387 limits assumed): as the sequence (P03951 19-387 limits assumed) above
Sequence of human factor XIa (P03951 388-625 limits assumed): as the sequence (P03951 388-625 limits assumed) above

O=C(OC[C@H]1O[C@@H](OC(=O)c2cc(O)c(O)c(O)c2)[C@H](OC(=O)c2cc(O)c(O)c(O)c2)[C@@H](OC(=O)c2cc(O)c(O)c(O)c2)[C@@H]1OC(=O)c1cc(O)c(O)c(O)c1)c1cc(O)c(O)c(O)c1 [Molecule 5, pentagalloyl glucopyranoside, reference compound]
inhibition of FXIa proteolytic activity (human factor XIa; highest concentration tested (300 µM)): completely inactive

O=C(OC[C@H]1O[C@@H](OC(=O)c2cc(OS(=O)(=O)[O-])c(O)c(OS(=O)(=O)[O-])c2)[C@H](OC(=O)c2cc(OS(=O)(=O)[O-])c(O)c(OS(=O)(=O)[O-])c2)[C@@H](OC(=O)c2cc(OS(=O)(=O)[O-])c(O)c(OS(=O)(=O)[O-])c2)[C@@H]1OC(=O)c1cc(OS(=O)(=O)[O-])c(O)c(OS(=O)(=O)[O-])c1)c1cc(OS(=O)(=O)[O-])c(O)c(OS(=O)(=O)[O-])c1.[Na+].[Na+].[Na+].[Na+].[Na+].[Na+].[Na+].[Na+].[Na+].[Na+] [Molecule 6, sulfated pentagalloylglucoside]
HS (factor XIIa): 3.0 ± 1.8 | concentration required for a 2-fold increase in PT (human plasma [1]): 298 µg/mL | formation of FIXaβ (human FXIa [2]): not detectable | IC50 (bovine trypsin): no inhibition | retention of inhibitory potency with the catalytic domain of FXIa [3]: ~ 100% | decrease of VMAX ([3]; 6 from 0 to 5.0 µg/mL): ~5 fold | VMAX ([3]; [6] 0.5 µg/mL): 53.9 ± 1.4 mAU/min | HS (factor IXa): 2.2 ± 0.6 | VMAX (FXIa Wild Type; [6] 0.005 µg/mL): 93.7 ± 3.2 mAU/min | VMAX (FXIa Wild Type; [6] 0.5 µg/mL): 74.6 ± 2.6 mAU/min | VMAX (FXIa Wild Type; [6] 2.5 µg/mL): 56.9 ± 1.5 mAU/min | VMAX (FXIa Wild Type; [6] 5.0 µg/mL): 32.3 ± 2.1 mAU/min | VMAX (FXIa Wild Type; [6] 50.0 µg/mL): 17.2 mAU/min and 17.2 ± 1.2 mAU/min | IC50 (human FXIa [4]): 16 µM | HS (human FXIa [4]; UFH 0 µM): 1.3 ± 0.1 | HS (human FXIa [4]; UFH 0.13 µM): 1.4 ± 0.2 | HS (human FXIa [4]; UFH 3.33 µM): 1.7 ± 0.2 | HS (human FXIa [4]; UFH 33.3 µM): 4.0 ± 0.9 | IC50 (bovine chymotrypsin): no inhibition | less effective than enoxaparin at molar levels (human plasma [5]; molar basis): 36 fold | IC50 (human factor XIa): 0.612 µM | selectivity for FXIa over other relevant enzymes (human factor XIa): at least 200 fold | HS (Hill slope) (human factor XIa; S-2366 hydrolysis, pH 7.4, 37 °C): 1.3 ± 0.1 | G (shear elastic modulus strength) (human whole blood; 6 at 20 µg/mL): 8.2 × 10^3 kDynes/cm^3 | G (shear elastic modulus strength) (human whole blood; 6 at 135 µg/mL): 5.0 × 10^3 kDynes/cm^3 | G (shear elastic modulus strength) (human whole blood; 6 at 190 µg/mL): 3.8 × 10^3 kDynes/cm^3 | G (shear elastic modulus strength) (human whole blood; 6 at 280 µg/mL): 0.9 × 10^3 kDynes/cm^3 | reduction of G (human whole blood; [6]): ~8 fold | reduction of MA (human whole blood; [6]): ~ 4 fold | IC50 (factor VIIa): no inhibition | ΔY (thrombin): 83 ± 10

COc1cc([C@H]2Oc3cc([C@H]4Oc5cc(OS(=O)(=O)[O-])cc(O)c5C(=O)[C@@H]4OS(=O)(=O)[O-])ccc3O[C@@H]2COS(=O)(=O)[O-])ccc1OS(=O)(=O)[O-].[Na+].[Na+].[Na+].[Na+] [Molecule 2, sulfated silibinin]
concentration required for a 2-fold increase in PT (human plasma [1]): much higher | concentration required for a 2-fold increase in APTT (human plasma [5]): much higher

O=C(/C=C/c1ccc(OS(=O)(=O)[O-])c(OS(=O)(=O)[O-])c1)O[C@@H]1C[C@](O)(C(=O)[O-])C[C@@H](OS(=O)(=O)[O-])[C@H]1OS(=O)(=O)[O-].[Na+].[Na+].[Na+].[Na+].[Na+] [Molecule 4, sulfated chlorogenic acid]
concentration required for a 2-fold increase in PT (human plasma [1]): much higher | concentration required for a 2-fold increase in APTT (human plasma [5]): much higher
